From PubChem BioAssay
T cruzi growth-1 = inhibitors of T. cruzi proliferation; T. cruzi beta-gal in NIH3T3, GalScreen luminescence, 90 h; inhibition, % at 8.34 µM; 5.9% of 77,000 active;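 active = mean inhibition above about 93%, with at least 55% of replicates each passing it, limit read from the data, passing the limit was not always enough; inconclusive = only one of those two conditions holds; inactive = neither condition holds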
KDM4C inh = KDM4C (human) demethylase inhibition; Q9H3R0; GST-KDM4C 2-372, H3K9me3 peptide, LANCE TR-FRET; inhibition, % at 12.5 µM; 0.15% of 96,000 active;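 active = mean replicate inhibition above about 25%, with at least 55% of replicates also reaching it, limit read from the data, passing the limit was not always enough; inconclusive = only one of those two conditions met; inactive = neither condition met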
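Test system – GST-tagged GASC-1 (JMJD2C) catalytic fragment, aa 2-372 · Medium – HEPES buffer, pH 7.5, plus ascorbate · Reagent – H3K9me3 peptide with Fe(II)/2OG · Compound – one test concentration per compound · Timing – 30 min reaction, 60 min detection, RT · Technique – TR-FRET with Eu antibody and ULight streptavidin, EDTA stop · Read-out basis – inhibition from TR-FRET ratio decrease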
IDH1 mut inh = inhibitors of human IDH1 R132H; IDH1 R132H reductase, diaphorase/resazurin fluorescence, 60 min; inhibition, % at 10 µM; 0.18% of 70,000 active; AID 624101; in the data active = inhibition above about 34%; inconclusive = no clear call, values can overlap the other calls; inactive = below about 11%;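 note: 0% = DMSO and 100% = no enzyme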
Target sequence (O75874 whole entry R132H): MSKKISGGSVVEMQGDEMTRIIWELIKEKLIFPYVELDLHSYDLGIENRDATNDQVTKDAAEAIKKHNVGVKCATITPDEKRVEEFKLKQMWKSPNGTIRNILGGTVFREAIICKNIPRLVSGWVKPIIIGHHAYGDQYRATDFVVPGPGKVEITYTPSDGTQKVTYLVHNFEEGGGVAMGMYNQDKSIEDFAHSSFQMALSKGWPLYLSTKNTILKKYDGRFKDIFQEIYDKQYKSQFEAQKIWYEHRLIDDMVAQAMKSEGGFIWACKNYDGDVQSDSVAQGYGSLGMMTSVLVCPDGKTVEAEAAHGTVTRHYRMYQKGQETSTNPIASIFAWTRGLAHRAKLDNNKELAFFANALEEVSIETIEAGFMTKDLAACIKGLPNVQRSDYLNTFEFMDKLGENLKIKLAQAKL
T cruzi growth-2 = blocks T. cruzi growth in NIH3T3 host cells; shares compounds with T cruzi growth-1; T. cruzi beta-gal in NIH3T3, GalScreen luminescence, 90 h; inhibition, % at 8.35 µM; 72% of 5,600 active;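 active = mean replicate inhibition above about 95% and at least 55% of replicates individually reaching it, limit read from the data; inconclusive = only one of the two criteria is met; inactive = neither criterion is met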
T cruzi growth-3 = Trypanosoma cruzi proliferation inhibition; T. cruzi beta-gal in NIH3T3, GalScreen luminescence, 90 h; inhibition, % at 2.09 µM; shares compounds with T cruzi growth-1; 21% of 5,600 active; AID 651740;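 active = mean inhibition above about 95%, with at least 55% of replicates also reaching it, limit read from the data; inconclusive = meets just one of the two conditions; inactive = meets neither condition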;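 note: plate controls were neutral control median for no effect and positive control median for full effect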
NIH3T3 tox = NIH/3T3 (mouse) viability loss; shares compounds with T cruzi growth-1; NIH/3T3 viability, CellTiter-Glo ATP luminescence, 90 h; cytotoxicity (signal decrease), % at 8.35 µM; 14% of 5,600 active; AID 651742;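 active = mean signal decrease across replicates above about 35% based on untreated-well scatter, with enough replicates individually passing, limit read from the data; inconclusive = no rule stated though some were filed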;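 note: 0% = median of neutral control wells and 100% = median of positive control wells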
NIH3T3 tox 2 = NIH/3T3 (mouse) viability loss | shares compounds with T cruzi growth-1 | NIH/3T3 viability, CellTiter-Glo ATP luminescence, 90 h | inhibition, % at 24.9 µM | 56% of 5,600 active;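 active = mean loss of cell viability signal at or above a set limit, and enough replicates individually reaching it; inconclusive = meets only the mean limit or only the replicate share; inactive = meets neither condition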;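 note: 0% = median of neutral control wells and 100% = median of positive control wells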
The depositor's hits bear a star. Shown is part of a subset that was picked to be rich in hits.

For C[C@@H]1CCCCO[C@@H](CN(C)CC2CC2)[C@H](C)CN([C@H](C)CO)C(=O)c2cc(NC(=O)Nc3ccccc3)ccc2O1 the results were T cruzi growth-1 85.6 and KDM4C inh -2.1.
`N#Cc1cccc(-c2ccc([C@@H]3[C@H](CO)N4CCCCN(C(=O)Nc5ccccc5)C[C@@H]34)cc2)c1` gave T cruzi growth-1 97.8*, KDM4C inh -0.5, T cruzi growth-2 107.9*, T cruzi growth-3 87.7, NIH3T3 tox 35.8* and NIH3T3 tox 2 105.6*.
For COc1ccc(S(=O)(=O)N(C)C[C@@H]2OCCCC[C@H](C)Oc3ccc(NC(=O)Nc4ccc(F)cc4)cc3C(=O)N([C@H](C)CO)C[C@@H]2C)cc1 the results were T cruzi growth-1 115.2*, KDM4C inh -0.4, IDH1 mut inh 0.2, T cruzi growth-2 101.8*, T cruzi growth-3 57.4, NIH3T3 tox -5.3 and NIH3T3 tox 2 -7.0.
`C[C@@H]1CN([C@@H](C)CO)S(=O)(=O)c2ccc(C#CC(C)(C)O)cc2O[C@@H]1CN(C)Cc1ccc(-c2ccccc2)cc1` gave T cruzi growth-1 121.0*, KDM4C inh 1.0, IDH1 mut inh -3.9, T cruzi growth-2 92.6, T cruzi growth-3 115.3*, NIH3T3 tox 4.7 and NIH3T3 tox 2 103.4*.
O=C(C[C@H]1C[C@@H]2c3cc(NC(=O)NC4CCCC4)ccc3O[C@@H]2[C@H](CO)O1)NCc1ccc(Oc2ccccc2)cc1 was read as KDM4C inh 0.4 and IDH1 mut inh 0.3.
`COCC#Cc1ccc2c(c1)O[C@@H](CN(C)Cc1ccc3c(c1)OCO3)[C@@H](C)CN([C@H](C)CO)S2(=O)=O` gave KDM4C inh 1.1 and IDH1 mut inh -3.8.
Screening C/C=C/c1ccc2c(c1)O[C@H](CN(C)Cc1ccccc1)[C@@H](C)CN([C@@H](C)CO)S2(=O)=O returned T cruzi growth-1 116.5*, KDM4C inh 0.3, IDH1 mut inh -0.3, T cruzi growth-2 100.5*, T cruzi growth-3 103.6*, NIH3T3 tox 14.1 and NIH3T3 tox 2 103.9*.
`CCc1cnc(N2[C@@H](C#N)[C@@H](c3ccccc3)[C@@H]2CO)s1` gave T cruzi growth-1 -2.6 and KDM4C inh 0.3.
Cc1ccc(S(=O)(=O)N(C)C[C@H]2Oc3cc(Br)ccc3S(=O)(=O)N([C@H](C)CO)C[C@H]2C)cc1 was read as T cruzi growth-1 66.7, KDM4C inh 0.6 and IDH1 mut inh -0.5.
For Cc1ccccc1S(=O)(=O)N1[C@@H](C#N)[C@@H](c2ccc(-c3ccccc3)cc2)[C@@H]1CO the results were T cruzi growth-1 102.3*, KDM4C inh -2.0, T cruzi growth-2 101.4*, T cruzi growth-3 102.7*, NIH3T3 tox 49.8* and NIH3T3 tox 2 73.5*.
N#Cc1cccc(-c2ccc3c(c2)[C@@H]2[C@@H](CCN2C(=O)c2ccncc2)[C@@H](CO)N3)c1 was read as T cruzi growth-1 103.2*, KDM4C inh -2.0, T cruzi growth-2 97.4*, T cruzi growth-3 7.9, NIH3T3 tox 3.2 and NIH3T3 tox 2 7.8.
Screening COc1cc2occc2c(O[C@@H]2O[C@H](CO)[C@@H](O)[C@H](O)[C@H]2O)c1CCC(=O)O returned IDH1 mut inh 0.2.
For C[C@H]1CCCCO[C@H](CN(C)Cc2ccncc2)[C@@H](C)CN([C@@H](C)CO)C(=O)c2cc(NS(=O)(=O)c3cccs3)ccc2O1 the results were T cruzi growth-1 11.0, KDM4C inh 0.8 and IDH1 mut inh 21.2.
`Cn1cnc(CCNC(=O)C[C@@H]2CC[C@H]3[C@@H](COC[C@H](O)CN3C(=O)C3CC3)O2)c1` gave T cruzi growth-1 12.4 and KDM4C inh 1.1.
C[C@@H]1CCCCO[C@@H](CN(C)C(=O)Nc2ccc(F)cc2)[C@H](C)CN([C@@H](C)CO)C(=O)c2cc(NC(=O)Nc3cccc4ccccc34)ccc2O1 was read as T cruzi growth-1 90.8, KDM4C inh -1.9 and IDH1 mut inh 1.8.
`COc1ccccc1S(=O)(=O)N[C@@H]1CC[C@H](CC(=O)N2CCN(C)CC2)O[C@H]1CO` gave T cruzi growth-1 -49.8, KDM4C inh 0.3 and IDH1 mut inh -0.3.
COc1ccc(CN(C)C[C@@H]2Oc3ccc(NS(=O)(=O)c4ccc(C)cc4)cc3CC(=O)N([C@@H](C)CO)C[C@H]2C)cc1 was read as KDM4C inh -0.7 and IDH1 mut inh -1.5.
